Experimental data: ChEMBL document CHEMBL4811233, “Synthesis, Structure-Activity Relationships, and Antiviral Activity of Allosteric Inhibitors of Flavivirus NS2B-NS3 Protease” (J Med Chem, 2021)
Calls of active or inactive are those of the source. The calls are words filed in the database; no cut-off is given here.

Legend:
Zika virus [1] = assay: Antiviral activity against Zika virus infected in human U87 cells assessed as reduction in infectious virus in supernatant by measuring infection of Vero cells preincubated with viral infected […] cells for 48 hrs and measured following infection of supernatants with Vero cells for 7 days by microscopy; format: functional; details: U-87 MG
Method in brief: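 U87 cells (2×10^4/well, DMEM with 2% FBS monolayer) infected with ZIKV FLR strain (passage-3 stock) at MOI 0.01 for 1 h, then washed. Compound added in triplicate for 48 h at 37 °C. Supernatant half-log dilutions are titrated on Vero cells in quadruplicate for 7 days, with CPE read by microscopy plus MTT. EC68 is the half-log TCID50 reduction versus control; ≥2 independent experiments.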

Genome polyprotein [2] = target: Genome polyprotein (dengue virus type 2, UniProt P29990); assay: Inhibition Dengue serotype-2 NS3B/NS3 protease using 7-amino-4-methylcoumarin as substrate by fluorescence assay
Zika virus [3] = assay: Antiviral activity against Zika Serotype 2 infected mouse model assessed as inhibition of viral load in plasma at 30 mg/kg treated for 3 days; format: functional; details: 72 h, time 3 day
Genome polyprotein [4] = target: Genome polyprotein (West Nile virus, UniProt P06935); assay: Inhibition West Nile virus NS3B/NS3 protease using 7-amino-4-methylcoumarin as substrate by fluorescence assay
Zika virus [5] = assay: Antiviral activity against Zika Serotype 2 infected mouse model assessed as inhibition of viral load in brain at 30 mg/kg treated for 3 days; format: functional; details: 72 h, time 3 day
Nonstructural protein 3 = Nonstructural protein 3 (Zika virus, UniProt A0A024AXB9); assay: Inhibition Zika virus NS2B (47 to 95 residues)/NS3 (1 to 170 residues) protease expressed in Escherichia coli BL21 using 7-amino-4-methylcoumarin as substrate by fluorescence assay
Method in brief: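 Single-chain NS2B(47–95)–Gly4-Ser-Gly4–NS3(1–170) enzyme at 1 nM in 20 mM HEPES pH 7.3 with 0.05% Triton X-100. Compound (1 nM–10 µM, triplicate) is preincubated 10 min before adding Bz-Nle-Lys-Lys-Arg-AMC at 20 µM. Fluorescence (Ex 360/Em 460 nm) is read every 30 s. IC50 comes from dose-response fitting of initial velocities, 3 independent experiments with SD.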

Zika virus [6] = assay: Antiviral activity against Zika virus infected in human U87 cells assessed as inhibition of viral replication at 10 uM; format: functional, organism-based
U-87 MG = assay: Cytotoxicity against human U87 cells assessed as inhibition of proliferation at 10 uM by MTT assay; format: cell-based; details: u-87mg atcc
Vero = assay: Cytotoxicity against African green monkey Vero cells assessed as inhibition of proliferation at 10 uM by MTT assay; format: cell-based; details: chlorocebus sabaeus

Sequence of Nonstructural protein 3 (A0A024AXB9 whole entry, the tested form may be a part): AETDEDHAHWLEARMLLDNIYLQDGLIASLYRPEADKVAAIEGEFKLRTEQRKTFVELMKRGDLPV
Sequence of Genome polyprotein (dengue virus type 2, UniProt P29990) (P29990 1346-1475 limits assumed): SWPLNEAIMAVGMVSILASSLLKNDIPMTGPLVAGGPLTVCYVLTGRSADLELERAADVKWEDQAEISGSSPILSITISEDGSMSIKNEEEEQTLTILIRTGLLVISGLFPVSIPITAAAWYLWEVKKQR
Sequence of Genome polyprotein (dengue virus type 2, UniProt P29990) (P29990 1476-2093 limits assumed): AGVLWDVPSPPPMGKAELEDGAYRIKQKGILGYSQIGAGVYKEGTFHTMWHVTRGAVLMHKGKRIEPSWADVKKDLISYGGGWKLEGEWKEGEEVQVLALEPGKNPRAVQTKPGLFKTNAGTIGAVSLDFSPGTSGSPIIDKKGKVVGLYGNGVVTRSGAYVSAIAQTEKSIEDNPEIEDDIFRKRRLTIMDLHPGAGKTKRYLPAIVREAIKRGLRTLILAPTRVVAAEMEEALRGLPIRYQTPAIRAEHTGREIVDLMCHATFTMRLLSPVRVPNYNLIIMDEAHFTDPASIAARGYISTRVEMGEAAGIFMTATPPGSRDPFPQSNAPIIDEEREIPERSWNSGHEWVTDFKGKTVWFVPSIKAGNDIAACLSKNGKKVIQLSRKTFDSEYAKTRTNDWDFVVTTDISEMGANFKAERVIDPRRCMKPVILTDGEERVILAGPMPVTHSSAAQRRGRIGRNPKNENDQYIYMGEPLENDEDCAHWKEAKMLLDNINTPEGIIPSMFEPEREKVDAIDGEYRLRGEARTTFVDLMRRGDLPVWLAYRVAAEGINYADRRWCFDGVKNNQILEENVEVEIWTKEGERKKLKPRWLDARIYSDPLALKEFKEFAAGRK
Sequence of Genome polyprotein (West Nile virus, UniProt P06935) (P06935 1371-1501 limits assumed): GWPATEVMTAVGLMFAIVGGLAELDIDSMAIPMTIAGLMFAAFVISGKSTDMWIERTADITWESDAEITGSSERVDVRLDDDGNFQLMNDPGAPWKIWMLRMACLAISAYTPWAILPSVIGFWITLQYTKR
Sequence of Genome polyprotein (West Nile virus, UniProt P06935) (P06935 1502-2120 limits assumed): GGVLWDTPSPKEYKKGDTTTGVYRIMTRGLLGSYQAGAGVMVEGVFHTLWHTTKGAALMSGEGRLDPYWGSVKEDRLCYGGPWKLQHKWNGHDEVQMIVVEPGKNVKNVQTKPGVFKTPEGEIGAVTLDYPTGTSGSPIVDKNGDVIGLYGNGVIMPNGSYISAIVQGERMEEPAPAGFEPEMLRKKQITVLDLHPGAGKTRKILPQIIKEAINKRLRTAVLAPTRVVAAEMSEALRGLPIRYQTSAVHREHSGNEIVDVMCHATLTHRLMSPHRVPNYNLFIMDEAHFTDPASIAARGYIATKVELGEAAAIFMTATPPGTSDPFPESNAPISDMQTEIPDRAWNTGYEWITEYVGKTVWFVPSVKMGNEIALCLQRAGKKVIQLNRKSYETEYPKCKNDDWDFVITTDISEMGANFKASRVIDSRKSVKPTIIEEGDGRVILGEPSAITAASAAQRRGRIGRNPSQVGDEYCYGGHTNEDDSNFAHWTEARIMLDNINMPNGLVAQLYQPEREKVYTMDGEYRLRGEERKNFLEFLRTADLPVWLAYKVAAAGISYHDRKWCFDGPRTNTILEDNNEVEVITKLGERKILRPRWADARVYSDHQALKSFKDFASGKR

Row | SMILES | EC68 (Zika virus [1]) [µM] | IC50 (Genome polyprotein [2]) [nM] | inhibition in vivo at 30 mg/kg (Zika virus [3]) [%] | IC50 (Genome polyprotein [4]) [nM] | inhibition in vivo at 30 mg/kg (Zika virus [5]) [%] | IC50 (Nonstructural protein 3) [nM] | inhibition (Zika virus [6]) | Activity (U-87 MG) | Activity (Vero)
1 | NCc1ccc(-c2ncc(OCC3CCNCC3)nc2-c2ccc(-c3ccoc3)cc2)cc1 | 0.3 | 590 | 96 | 780 | 98 |  |  |  | 
2 | ONCc1ccc(-c2ncc(OCCC3CCNCC3)nc2-c2ccc(CNO)cc2)cc1 |  | 3800 |  | 3200 |  | 1600 |  |  | 
3 | NCc1ccc(-c2ncc(OCC3CCNCC3)nc2-c2ccc(-c3ccncc3)cc2)cc1 |  | > 50000 |  | > 50000 |  | 26500 |  |  | 
4 | c1cc(-c2ccc(-c3ncc(OCC4CCNCC4)nc3-c3ccc(-c4ccsc4)cc3)cc2)cs1 |  | 3600 |  | 6600 |  | 1400 |  |  | 
5 | CC(C)(C)c1ccc(-c2ncc(OCC3CCNCC3)nc2-c2ccc(C(C)(C)C)cc2)cc1 | 5 | 8400 |  | 9500 |  | 3100 |  |  | 
6 | NCc1ccc(-c2nc(OCC3CCNCC3)cnc2-c2ccc(-c3ccoc3)cc2)cc1 | 1.2 |  |  |  |  | 680 |  |  | 
7 | Ic1ccc(-c2ncc(OCCC3CCNCC3)nc2-c2ccc(I)cc2)cc1 |  | 10200 |  | 1800 |  | 4700 |  |  | 
8 | NCc1ccc(-c2ncc(OCC3CCNCC3)nc2-c2ccc(O)cc2)cc1 | > 10 |  |  |  |  |  | inactive |  | 
9 | Brc1ccc(-c2ncc(OCC3CCNCC3)nc2-c2ccc(Br)cc2)cc1 | > 10 | 35000 |  | > 50000 |  | 21700 |  |  | 
10 | NC(=O)c1ccc(-c2ncc(OCC3CCNCC3)nc2-c2ccc(-c3ccoc3)cc2)cc1 | 2.5 | 980 |  | 1340 |  | 1100 |  |  | 
11 | NCc1ccc(-c2ccc(NCC3CCNCC3)nc2-c2ccc(-c3ccoc3)cc2)cc1 | 1.2 | 860 |  | 1300 |  | 790 |  |  | 
12 | Cc1cc(CN)ccc1-c1ncc(OCC2CCNCC2)nc1-c1ccc(CN)cc1C |  | 6300 |  | 3600 |  | 2100 |  |  | 
13 | NCc1ccc(-c2ncc(OCC3CCNCC3)nc2-c2ccc(-c3cn[nH]c3)cc2)cc1 | 2.5 | 210 |  |  |  | 760 |  |  | 
14 | NCc1ccc(-c2ncc(OCC3CCNCC3)nc2-c2ccc(C3CCOCC3)nc2)cc1 | 3 |  |  |  |  | 1000 |  | Non-Toxic | Non-Toxic
15 | CC(C)(C)C(=O)OCc1ccc(-c2ncc(OCC3CCNCC3)nc2-c2ccc(COC(=O)C(C)(C)C)cc2)cc1 |  | 13400 |  | 20000 |  | 9800 |  |  | 
16 | NCc1ccc(-c2ncc(OCC3CCNCC3)nc2-c2ccc(C3CCOCC3)cc2)cc1 | 0.6 | 2400 |  | 820 |  | 130 |  | Non-Toxic | Non-Toxic
17 | NCc1ccc(-c2ncc(OCC3CCNCC3)nc2-c2ccc3[nH]ccc3c2)cc1 | 2.5 | 640 |  | 930 |  |  |  |  | 
18 | NCc1ccc(-c2ncc(NCC3CCNCC3)nc2-c2ccc(-c3ccoc3)cc2)cc1 | 1.2 | 290 |  | 510 |  | 400 |  |  | 
19 | NCc1ccc(-c2cc(CNCC3CCNCC3)sc2-c2ccc(CN)cc2)cc1 |  |  |  | > 50000 |  | 10700 |  |  | 
20 | CC(Oc1cnc(-c2ccc(CN)cc2)c(-c2ccc(-c3ccoc3)cc2)n1)C1CCNCC1 (racemic) | 1.2 |  |  |  |  | 240 |  |  | 
21 | NCc1ccc(-c2ncc(OCC3CCNCC3)nc2-c2ccc(Oc3ccccc3)cc2)cc1 |  | > 50000 |  | > 50000 |  | 32600 |  |  | 
22 | NCc1ccc(-c2ncc(OCC3CCNCC3)nc2-c2ccc(C(=O)N3CCCCC3)cc2)cc1 |  |  |  |  |  | 3500 |  | Non-Toxic | Non-Toxic
23 | CNCc1ccc(-c2ncc(OCC3CCNCC3)nc2-c2ccc(-c3ccoc3)cc2)cc1 | 1.2 | 730 |  | 870 |  |  |  |  | 
